# proCasp3 act = procaspase-3 (human) activation; hit rate 0.11% among 330,000; activation, % at 8.5 µM; recombinant procaspase-3 D3A, Ac-DEVD-pNA absorbance 405 nm;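 active = activation above the mean of all tested compounds plus 3 SD, cut at about 21% in these data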;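 also: 0% = DMSO alone and 100% = DMSO wells spiked with extra 5 µM PC-3 D3A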
#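 material = Procaspase-3 D3A mutant | probe or stimulus = Ac-DEVD-pNA | compound = single dose, 8.5 µM nominal compound, 0.8% DMSO | timing = 1 h preincubation, 2 h reaction | measured by = 405 nm absorbance of p-nitroaniline, reads at 0 and 120 min | benchmarks = DMSO-only low control, 5 µM PC-3 D3A high control | repeats = singlicate, each compound tested once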
# AHR activator = human AHR activation; P35869; AHR-responsive luciferase reporter cells, luminescence; activation, % at 5 µM; hit rate 2.5% among 320,000; AID 2796; in the data active = activation above about 47%;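 also: 0% = vehicle wells and 100% = reference agonist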
# Target sequence (P35869 whole entry, looked up): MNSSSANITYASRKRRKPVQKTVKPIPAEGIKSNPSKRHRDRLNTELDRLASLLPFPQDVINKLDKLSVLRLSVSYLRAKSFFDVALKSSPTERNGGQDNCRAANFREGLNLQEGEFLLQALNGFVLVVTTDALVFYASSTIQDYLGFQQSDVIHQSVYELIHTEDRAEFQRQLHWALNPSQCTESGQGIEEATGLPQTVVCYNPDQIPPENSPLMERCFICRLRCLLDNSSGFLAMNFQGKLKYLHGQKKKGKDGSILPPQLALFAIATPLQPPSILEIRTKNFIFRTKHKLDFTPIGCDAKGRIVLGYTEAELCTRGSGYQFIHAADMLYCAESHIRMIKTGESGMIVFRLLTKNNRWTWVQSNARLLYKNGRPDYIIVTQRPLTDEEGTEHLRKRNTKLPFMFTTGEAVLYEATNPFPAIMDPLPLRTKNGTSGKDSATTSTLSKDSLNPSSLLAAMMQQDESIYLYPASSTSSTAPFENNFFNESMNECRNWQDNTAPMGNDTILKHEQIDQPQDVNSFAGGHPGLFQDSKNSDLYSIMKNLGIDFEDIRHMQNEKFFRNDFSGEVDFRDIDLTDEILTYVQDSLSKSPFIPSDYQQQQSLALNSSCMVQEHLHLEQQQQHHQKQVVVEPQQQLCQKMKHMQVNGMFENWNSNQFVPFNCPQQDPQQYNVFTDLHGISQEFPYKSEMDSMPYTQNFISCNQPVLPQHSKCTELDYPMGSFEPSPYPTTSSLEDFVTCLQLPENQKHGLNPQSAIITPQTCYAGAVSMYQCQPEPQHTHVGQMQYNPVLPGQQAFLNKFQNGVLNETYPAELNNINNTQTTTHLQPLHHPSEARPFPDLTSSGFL
# PolyA inhibitor = inhibitors of polyadenylation in S. cerevisiae. S. cerevisiae SKY197-pL101 polyadenylation reporter, beta-gal luminescence; efflux-impaired pdr1/pdr3 knockout yeast; score 100 = 6 SD above DMSO. hit rate 0.02% among 300,000. activity score, % at 12 µM;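 active = lowest replicate activity score at least 50, where 100 means six control SD above control mean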;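 also: yeast exposed to compound for 9 h at 30 °C; higher score means more reporter readthrough which indicates perturbed polyadenylation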
# proCasp7 act = activates human procaspase-7, counter-screen for procaspase-3 activators. P55210. recombinant procaspase-7, Ac-DEVD-pNA absorbance 405 nm; D23A/D198A/D206A triple mutant, cannot self-cleave; scale: DMSO 0, 5 µM enzyme 100. activation, % at 8.5 µM. hit rate 0.093% among 330,000;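 active = percent activation above the screen-wide mean plus 3 SD, cut at about 25% in these data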
#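 Assay system: Uncleavable procaspase-7 mutant enzyme | Input: 2 µM procaspase-7 mutant as dispensed | Timing: 1 h compound preincubation, 2 h substrate cleavage, 25 °C | Repeats: One well per compound | Control set: DMSO wells as 0%, DMSO with 5 µM added PC-7 as 100% | Technique: Epi-absorbance of released pNA at 405 nm, two timepoints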
# Active calls of the source: *; ? = inconclusive; / = not tested or not shown. An excerpt weighted towards active compounds, which were near 2.6% of everything screened.
SMILES,proCasp3 act,AHR activator,PolyA inhibitor,proCasp7 act
Cc1ccc(NCCC(=O)c2cccs2)cc1C,-17,48*,-2,-25
COc1ccc(C(=O)Nc2ccc(C(=O)N3CCC(C)CC3)cc2)cc1OC,0,1,5,6
COCn1c(-c2ccc(OC)cc2)nc2ccccc21,-9,55*,-9,0
Cc1cc(OCC(=O)NCc2ccncc2)c2c(C)cc(=O)oc2c1,-3,61*,12,-2
COc1ccccc1Nc1cc(C(=O)N2CCc3ccccc3C2)c2ccccc2n1,1,64*,8,5
NC(=O)CCCn1c(C(=O)c2cc(Cl)c(N)c(Cl)c2)c2ccc([N+](=O)[O-])cc2[n+]1[O-],0,77*,-12,-13
COc1ccccc1NC(=O)c1nn(C)c(C(=O)Nc2ccccc2OC)c1[N+](=O)[O-],10,59*,1,-1
O=C(NNC(=O)c1c(F)cccc1F)c1sccc1-n1cccc1,0,2,-4,6
COc1ccc(NC(=O)c2cc(Br)ccc2Cl)c(OC)c1,-4,107*,-8,-3
CCc1noc(C)c1C(=O)N(CC)c1nc2c(C)cccc2s1,1,0,0,5
Cc1ccc(Nc2nc(N)c(C#N)c(CC#N)c2C#N)cc1,-5,35,13,-3
N#C/C(=N/Nc1ccc(OC(F)(F)F)cc1)C(N)=S,-63,54*,-5,-53
Cc1cc2n(n1)C(c1ccc(N(C)C)cc1)Nc1ccccc1-2 (stereo not drawn),20,82*,3,47*
CC(=O)Nc1ccc2c(c1)OCO2,-2,1,-3,2
N#C/C(=C/c1ccc(-c2ccccc2)o1)c1nc(-c2cccs2)cs1,5,54*,/,0
CC(C)(C)c1ccc(NNC(=O)C2CCC2)cc1,4,73*,0,4
CCOc1nc(Nc2ccc(Cl)cc2)nc(OCC)n1,-3,11,-13,8
O=C(/C=C/c1ccco1)NC(=S)Nc1ccc(O)c(-c2nc3ccccc3s2)c1,3,80*,-2,-3
Nc1nc(NCC2CCCO2)nc(Nc2ccc(Cl)cc2)c1[N+](=O)[O-] (stereo not drawn),-5,68*,-12,6
COc1cccc(NC(=O)CN(C)C(=O)c2cc(S(=O)(=O)N3CCCCCC3)ccc2OC)c1,-4,-2,/,1
Cc1csc2ncc(C(=O)Nc3ccc(C(F)(F)F)cc3)c(=O)n12,11,58*,9,-3
COCc1cc(C)nc(SCc2nc3ccccc3c(=O)[nH]2)c1C#N,-8,34,29,-4
COc1ccc(OCC(=O)Nc2cc(-c3nn(C)c(=O)c4ccccc34)ccc2N2CCOCC2)cc1,-4,0,-6,9
CCc1nn2c(=O)cc(CSCC(=O)Nc3ccccc3Cl)nc2s1,2,-3,12,0
CCCCC(=O)Nc1nc(C)c(-c2csc(Nc3ccccc3OC)n2)s1,-4,77*,-14,-10
SMILES,proCasp3 act,AHR activator,PolyA inhibitor,proCasp7 act
O=C(NC1CCN(S(=O)(=O)c2ccc(Cl)c(F)c2)CC1)c1cccnc1,7,0,-2,0
O=C(/C=C/c1ccc(Br)o1)Nc1nccs1,-14,37,2,-19
FC(F)(F)c1nnc(-c2ccccc2)nc1N1CCOCC1,3,53*,-20,0
COc1ccccc1NC(=O)c1oc2ccccc2c1NC(=O)c1cc(OC)c(OC)c(OC)c1,-10,21,-15,-2
N#Cc1c(C(F)(F)F)cc(-c2ccccc2)nc1SCCN1CCOCC1,1,55*,-7,0
CCOc1ccc(NC(=O)Nc2cccnc2)cc1,4,61*,-9,7
Cc1nc2cc(-c3sccc3-n3cccc3)nn2c(C)c1C,-9,69*,-13,7
O=C1NC(=O)C(c2cccs2)(c2cccs2)N1,0,-1,3,1
Cc1cccc(C)c1NC(=O)CNC(=O)c1cccc(S(=O)(=O)NCc2cccs2)c1,0,1,/,0
O=C(NCCN1C(=O)C2C3C=CC(C3)C2C1=O)NCc1ccccc1 (stereo not drawn),-3,1,1,13
N/C(=N\c1nc2ccccc2o1)NC(=O)c1ccccc1NC(=O)c1ccccc1,-5,66*,/,12
C=CCN(c1ccccc1)S(=O)(=O)c1cccc(C(=O)OCC(=O)NCCOC)c1,-6,4,28,-5
Cc1ccc(NC(=O)c2ccc(F)cc2F)cc1NS(C)(=O)=O,-5,61*,11,10
CSc1cc(-c2ccco2)oc1C(=O)c1ccco1,-14,2,-11,-2
CCOc1cc(C(=O)N(C)CC(=O)Nc2cccc3ccccc23)ccc1OC,1,17,/,3
Cc1cc(OCc2cc(C(=O)N3CCC(Oc4cccnc4)CC3)no2)cc(C)c1Cl,-2,-4,?,7
Cc1cccc(NC(=O)CSc2nc3c([nH]c4ccccc43)c(=O)n2C)c1,6,35,20,8
Cc1cc(NC(=O)c2c(Cl)cnn2C)no1,-5,16,0,-5
CC(=O)c1cccc(NC(=O)CSc2ncc(C(=O)Nc3ccccc3)c(=O)n2C)c1,-5,13,-8,-1
COC(=O)N/N=C/c1cn(Cc2ccc(Cl)cc2Cl)c2ccccc12,-2,71*,5,1
CC(Oc1cccnc1[N+](=O)[O-])C(=O)N1CCc2ccccc21 (stereo not drawn),-2,6,/,-3
CCCCCCSc1ccc(-c2nc3ccc(Cl)cn3c2NCCCC)cc1OC,-3,2,/,-14
COc1ccccc1C(=O)Nc1cccc(N(C)S(C)(=O)=O)c1,9,51*,-13,-1
O=[N+]([O-])c1ccc2nc(SCc3cn4cc(Cl)ccc4n3)[nH]c2c1,7,78*,2,0
Cc1ccc2[nH]c(-c3cccc(N)c3)cc2c1,0,16,1,7
SMILES,proCasp3 act,AHR activator,PolyA inhibitor,proCasp7 act
CC(=O)c1sc2nc(-c3ccco3)ccc2c1N,-32,0,0,-32
CNC(=S)N/N=C/c1c(C)c(C(=O)c2ccc(F)cc2)n2ccccc12,-7,23,15,-17
COc1ccc(Br)cc1/C=N/N1C(=O)CSC1=S,-11,49*,11,-13
CCOc1ccc2[nH]c3c(N4CCN(C(=O)c5ccco5)CC4)ncnc3c2c1,4,24,23,4
CNC(=O)c1ccsc1NC(=O)CCS(=O)(=O)c1ccccc1,-2,1,5,10
CSc1ccc(-c2sc(Nc3ccccc3)n[n+]2-c2ccccc2)cc1,-12,65*,-7,-27
CC(=O)Nc1ccc2nc(NC(=O)c3cccs3)sc2c1,-4,58*,-1,-3
C/C(CC(=O)NC1CCCCC1)=N\NC(=O)COc1ccc(C)cc1Br,2,8,-13,0
O=S(=O)(Nc1nc2ccccc2nc1N1CCc2ccccc2C1)c1ccc(Cl)cc1,-19,63*,-4,-8
CC(=O)N1CCN(c2nnc(-c3ccccc3)c3ccccc23)CC1,4,3,11,7
CCn1ncc(C(=O)Nc2ccc(F)cc2)c1C,-6,60*,-5,5

# Compound activity as filed in PubChem BioAssay.
